Screening data deposited in PubChem by SRMLSC.
The full list was thinned out, with hits kept by preference.
PTEN del growth – growth suppression of PTEN-null HCT116, primary screen, cell-based, CellTiter-Glo; HCT116 PTEN-null viability, 60 h; active compounds read low; viability, % at 10 µM; 1.2% of 140,000 active;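 active = viability at or below a set limit, 4 SD under the median of all tested compounds, cut at about 3.7% in these data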;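 note: PTEN knockout HCT116 line with beta catenin targeted HCT116 as companion control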
H69AR growth 86K – proliferation blockers of H69AR lung cancer cells, primary screen, cell-based, human, 86K library; H69AR lung tumor viability, ATP luminescence, 72 h; active compounds read low; AID 598, 2007; 6% of 85,000 active; viability, % at 10 µM;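 active = viability at or below 40%; inactive = viability above 40%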;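 note: multidrug resistant small cell line overexpressing MRP-1 efflux transporter; 100% = mean luminescence of untreated control wells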
HUVEC prolif 384 – inhibitors of HUVEC proliferation, primary screen, cell-based, 384-well; CellTiter-Glo luminescence, 72 h; active compounds read low; viability, % at 10 µM (by protocol); 1.1% of 86,000 active;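 active = viability at or below 30%; inactive = viability above 30%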;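 note: 100% = median luminescence of DMSO-only cell control wells on each plate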
bCat KO growth – primary screen for growth suppressors in beta-catenin knockout HCT116 cells (colon tumor, human). 1.5% of 140,000 active. viability, % at 10 µM. HCT116 beta-catenin knockout viability, CellTiter-Glo, 60 h; active compounds read low. AID 818, 2007;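 active = viability at or under a set limit, the compound median less 4 SD, cut at about 6% in these data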;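 note: 0% = Hyamine 1622 control at 20 µM and 100% = untreated cell control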
Lung fibro prol – antiproliferative effect on LL 47 fibroblasts – human, LL 47 cells, CellTiter-Glo luminescence, primary screen. LL 47 human lung fibroblast viability, ATP luminescence; active compounds read low. viability, % at 10 µM. 1.1% of 85,000 active;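 active = viability at or below 50% in the single dose screen; inactive = viability above 50%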;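 note: compound exposure lasted 72 h before the ATP readout; 100% = median luminescence of untreated cell-only wells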
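material = human LL 47 lung fibroblast cells | dosing = compounds added from tenfold dosing solution, 0.1% DMSO final | timing = overnight cell rest, 72 h compound treatment at 37 °C | measured by = CellTiter-Glo luminescence measuring cellular ATP | evaluation = % viability versus median cells-only luminescence | control set = cell-only wells, no compound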
* hit, by the source's call; x = no result shown.

SMILES | PTEN del growth | H69AR growth 86K | HUVEC prolif 384 | bCat KO growth | Lung fibro prol
CC(=O)c1ccc(N(C(=O)Cn2nnc(-c3ccccc3)n2)C(C(=O)NC2CCCCC2)c2ccccn2)cc1 (stereo unspecified) | 57 | x | x | 47 | x
Nc1c(C(=O)Nc2ccc3c(c2)OCCO3)nnn1CCc1ccccc1 | 30 | 37* | 63 | 40 | 41*
COc1ccc(C(=O)Nc2ccc(NC(=O)c3cccs3)cc2)cc1Cl | 99 | x | x | 87 | x
Cc1ccc(C(=O)CSc2nnc(-c3ccc4[nH]c(C)c(C)c4c3)o2)cc1C | 2.1* | x | x | 4.2* | x
O=C(NC(c1ccccc1)C(Cl)(Cl)Cl)c1ccccc1 (stereo unspecified) | 71 | x | x | 78 | x
CN1CCN(c2ccc(Cl)cc2NC(=O)c2nn(-c3ccccc3)c(=O)c3ccccc23)CC1 | 70 | 4.9* | 82 | 80 | 97
Cc1ccc(NC(=O)c2cc(NC(=O)c3ccco3)ccc2N2CCCCC2)cc1 | 75 | 26* | 68 | 70 | 48*
O=S(=O)(/C=C/c1ccccc1)NCc1ccccc1Cl | 98 | x | x | 108 | x
Cc1ccc(S(=O)(=O)Nc2cc(C(=O)NCCN3CCCC3)ccc2N2CCCCC2)cc1 | 61 | 78 | 28* | 65 | 90
O=C(NCC(c1cccs1)N1CCOCC1)c1cc([N+](=O)[O-])ccc1Cl (stereo unspecified) | 91 | x | x | 87 | x
O=C(c1cc2nc(-c3ccccc3)cc(-c3ccccc3)n2n1)N1CCN(C(=O)c2ccco2)CC1 | 7 | 25* | 71 | 14 | 89
CCOC(=O)c1cnc2c(-c3cccc(Br)c3)cnn2c1C | 105 | x | x | 97 | x
O=C(CCC1CCCC1)Nc1nnc(-c2ccc3c(c2)OCO3)s1 | 102 | x | x | 93 | x
Cc1ccc(S(=O)(=O)N2CCC(=O)N(CCOC(=O)Nc3ccc(C)c(C)c3)CC2)cc1 | 84 | x | x | 77 | x
N=c1n(CCN2CCCCC2)c2ccccc2n1CC(O)c1ccc(Cl)c(Cl)c1 (stereo unspecified) | 1.1* | x | x | 0.9* | x
Cc1ccc2c(c1)c1c3n2CCN(C(=O)CN2CCN(C)CC2)C3CCC1 (stereo unspecified) | 0.8* | 92 | 23* | 1.0* | 63
CSc1cc(/C=N/O)c(SC)s1 | 86 | x | x | 86 | x
CN1CCN(c2ccc(Cl)cc2NC(=O)C2COc3ccccc3O2)CC1 (stereo unspecified) | 78 | 30* | 71 | 72 | 82
COc1ccccc1N(CC(O)COc1ccccc1C)S(=O)(=O)c1ccccc1 (stereo unspecified) | 67 | x | x | 69 | x
CC(C)(C)c1cnnn1-c1ccc(C(=O)CCl)cc1 | 93 | 1.6* | 40 | 102 | 16*
COc1ccc(C)cc1N1C(=N)/C(=C2/Nc3ccccc3S2)C(c2ccccc2)C1=O (stereo unspecified) | 1.7* | x | x | 1.6* | x
COc1ccccc1NC1=C(N2CCCCC2)C(=O)c2ccccc2C1=O | 5 | x | x | 3.1* | x
O=c1[nH]c2c(cc1CNCCN1CCOCC1)c(-c1cccc(F)c1)nn2-c1ccccc1 | x | 45 | 32 | x | 91
Cc1cc(N2CCN(C(=O)c3ccco3)CC2)n2nc(C)c(-c3ccccc3)c2n1 | 73 | 18* | 80 | 91 | 100
Cc1cccc(C(=O)NNC(=O)CN2C(=O)c3ccccc3C2=O)c1 | 109 | x | x | 96 | x
SMILES | PTEN del growth | H69AR growth 86K | HUVEC prolif 384 | bCat KO growth | Lung fibro prol
CCCCNC(=S)N/N=C/c1ccc(OCC(=O)Nc2c(C)cc(C)cc2C)c(OC)c1 | 88 | x | x | 76 | x
CCn1c(NC(C)=O)nc2ccccc21 | 95 | 94 | 83 | 99 | 103
Cc1nn(C)cc1/C=C/C(=O)c1ccc(O)cc1 | 68 | x | x | 66 | x
Cc1cc(NC(=O)CN2CCc3ccccc3C2)nc2c1c(=O)oc1ccccc12 | x | 28* | 84 | x | 86
Cc1ccc2nc(-c3cccc(NC(=O)c4ccco4)c3)[nH]c2c1 | 64 | 21* | 60 | 75 | x
Cc1cc(C)c2oc(-c3ccc(Cl)c(NC(=O)c4ccc(C#N)cc4F)c3)nc2c1 | 64 | 22* | 57 | 56 | 20*
Cc1[nH][nH]c(=O)c1C(c1c(C)[nH][nH]c1=O)c1cn(Cc2ccccc2Cl)c2ccccc12 | 15 | x | x | 24 | x
COCC(=O)Nc1cc(C)c2c(=O)oc3ccccc3c2n1 | x | 84 | 88 | x | 96
CC(/C=N/NC(=O)c1ccc2nc(C)[nH]c2c1)=C\c1ccccc1 | 68 | x | x | 69 | x
COc1ccc(NC(=O)/C=C/c2cc(Br)ccc2OC)cc1 | 70 | x | x | 72 | x
CCCCC(=O)Nc1cccc(-c2nnc(-c3ccccc3)o2)c1 | 77 | 60 | 71 | 84 | 105
Cc1nc2sc3c(c2c2nc(-c4ccco4)nn12)CCCC3 | 77 | 9.1* | 66 | 72 | 73
O=C(NC1CCCCC1)C12CC3CC(CC(Cl)(C3)C1)C2 | 90 | x | x | 88 | x
Cn1c(=O)[nH]c(=O)c2c1nc(N1CCC(Cc3ccccc3)CC1)n2Cc1ccccc1 | 59 | 20* | 59 | 68 | 101
Cc1cccc(N2C(=O)C(Oc3ccc(Cl)cc3Cl)C2C=O)c1C (stereo unspecified) | 4 | x | x | 5.2* | x
Cc1cccc(OCC(=O)Nc2cccc(-c3nnc(-c4ccccc4)o3)c2)c1C | 27 | 9.8* | 50 | 71 | 56
Cc1cc(N2CCN(C(=O)c3ccco3)CC2)n2nc(C)c(-c3ccc(Cl)cc3)c2n1 | x | 16* | 34 | x | 50
O=C(NCc1cccnc1)/C(=C\c1ccc(-c2ccc(Br)cc2)o1)S(=O)(=O)c1ccccc1 | 0.9* | x | x | 1.6* | x
Cc1ccc(NC(=O)c2cc(NC(=O)c3ccco3)ccc2N2CCOCC2)cc1 | 61 | 42 | 89 | 71 | 107
O=C(Nc1ccc2cn[nH]c2c1)c1ccc(Cl)c(S(=O)(=O)N2CCOCC2)c1 | 86 | x | x | 86 | x
CCN(CC)S(=O)(=O)c1ccc(/C=C/C(=O)Nc2cccc(F)c2)cc1 | 55 | x | x | 60 | x
C=CCOc1ccc(/C=N/N2C(=O)C(CC(=O)Nc3ccc(F)cc3F)SC2=NC)cc1 (stereo unspecified) | 68 | x | x | 8 | x
COc1ccc(OC)c(C(=O)COC(=O)c2ccc(C)o2)c1 | 96 | 92 | 99 | 89 | 98
Cc1nn(-c2ccccc2)c2[nH]c(=O)c(CNc3ccc(N4CCOCC4)cc3)cc12 | 93 | 18* | 76 | 77 | 94
